Results from ChEMBL document CHEMBL4325909, “Synthesis and evaluation of chalcone analogues containing a 4-oxoquinazolin-2-yl group as potential anti-tumor agents” (Eur J Med Chem, 2019).

Experiments:
HCT-116 [1] = assay: Cytotoxicity against human HCT116 cells assessed as reduction in cell viability at 20 uM after 72 hrs by MTS assay relative to control; assay type: functional
In short: (§1)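 Cells grown in DMEM with 10% FBS at 37 °C, 5% CO2, exposed to 20 μM for 72 h. Proliferation read by MTS and inhibition expressed relative to vehicle. ≥50% inhibition counted as active. Triplicate wells, three independent experiments.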

MCF7 [2] = assay: Cytotoxicity against human MCF7 cells assessed as reduction in cell viability after 72 hrs by MTS assay; assay type: functional, cell-based; settings: MCF7, 72 h
In short: (§2)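 Cells kept in DMEM with 10% FBS at 37 °C, 5% CO2. Proliferation read by MTS (CellTiter 96 AQueous One) 72 h after exposure across a concentration range. IC50 is the concentration giving 50% proliferation inhibition. Triplicate wells, three independent experiments, mean ± SD.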

MCF7 [3] = assay: Cytotoxicity against human MCF7 cells assessed as reduction in cell viability at 20 uM after 72 hrs by MTS assay relative to control; assay type: functional; in short: as §1
HCT-116 [4] = assay: Cytotoxicity against human HCT116 cells assessed as reduction in cell viability after 72 hrs by MTS assay; assay type: functional, cell-based; settings: HCT-116, 72 h; in short: as §2
MDA-MB-231 = assay: Cytotoxicity against human MDA-MB-231 cells assessed as reduction in cell viability after 72 hrs by MTS assay; assay type: functional, cell-based; settings: MDA-MB-231, 72 h
In short: (§3)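 MTS (CellTiter 96 AQueous One) proliferation read after 72 h of exposure across a concentration range. IC50 is the concentration giving 50% proliferation inhibition. Triplicate determinations in three independent experiments, mean ± SD.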

HT-29 = assay: Cytotoxicity against human HT-29 cells assessed as reduction in cell viability after 72 hrs by MTS assay; assay type: functional, cell-based; settings: HT-29, 72 h; in short: as §3
HeLa = assay: Cytotoxicity against human HeLa cells assessed as reduction in cell viability after 72 hrs by MTS assay; assay type: functional, cell-based; in short: as §3
MCF-10A = assay: Cytotoxicity against human MCF10A cells assessed as reduction in cell viability after 72 hrs by MTS assay; assay type: cell-based; in short: as §3
A549 = assay: Cytotoxicity against human A549 cells assessed as reduction in cell viability after 72 hrs by MTS assay; assay type: functional, cell-based; settings: A549, 72 h; in short: as §3

SMILES | Activity (HCT-116 [1]) | IC50 (MCF7 [2]) [µM] | Activity (MCF7 [3]) | IC50 (HCT-116 [4]) [µM] | IC50 (MDA-MB-231) [µM] | IC50 (HT-29) [µM] | IC50 (HeLa) [µM] | IC50 (MCF-10A) [µM] | IC50 (A549) [µM]
COc1ccc(C(=O)/C=C/c2nc3ccccc3c(=O)[nH]2)cc1 | >=50% | 10.2 | >=50% | 10 |  |  |  |  | 
Cc1ccc(/C=C/C(=O)c2nc3ccccc3c(=O)[nH]2)cc1 | >=50% | > 20 | < 50% | > 20 |  |  |  |  | 
O=C(/C=C/c1nc2ccccc2c(=O)[nH]1)c1ccc(Cl)c(Cl)c1 | >=50% | 8.21 | >=50% | 17 |  |  |  |  | 
O=C(/C=C/c1nc2ccccc2c(=O)[nH]1)c1ccc(O)cc1 | >=50% | 4.92 | >=50% | 4.11 | 16.5 | 10.7 | 9.44 | 6.12 | 15.1
COc1ccc(C(=O)/C=C/c2nc3ccccc3c(=O)[nH]2)c(OC)c1 | >=50% | 4.49 | >=50% | 4.08 | 14.3 | 8.77 | 12.7 | 9.14 | 15.5
O=C(/C=C/c1nc2ccccc2c(=O)[nH]1)c1ccc(F)cc1 | < 50% | > 20 | < 50% | > 20 |  |  |  |  | 
Nc1ccc(C(=O)/C=C/c2nc3ccccc3c(=O)[nH]2)cc1 | < 50% | > 20 | < 50% | > 20 |  |  |  |  | 
O=C(/C=C/c1nc2ccccc2c(=O)[nH]1)c1ccc(Cl)cc1 | >=50% | 6.09 | >=50% | 6.1 |  |  |  |  | 
O=C(/C=C/c1ccco1)c1nc2ccccc2c(=O)[nH]1 | >=50% | > 20 | >=50% | > 20 |  |  |  |  | 
COc1ccc(/C=C/C(=O)c2nc3ccccc3c(=O)[nH]2)cc1OC | < 50% | > 20 | < 50% | > 20 |  |  |  |  | 
O=C(/C=C/c1nc2ccccc2c(=O)[nH]1)c1ccc(Br)cc1 | >=50% | 3.75 | >=50% | 4.74 | 18.3 | > 20 | 16.1 | 11.3 | 19.5
O=C(/C=C/c1ccc([N+](=O)[O-])cc1)c1nc2ccccc2c(=O)[nH]1 | >=50% | > 20 | >=50% | 13.2 |  |  |  |  | 
O=c1[nH]cc(F)c(=O)[nH]1 [FLUOROURACIL] |  |  |  |  | > 20 | 9.99 | > 20 | > 20 | 15
Cc1ccc(C(=O)/C=C/c2nc3ccccc3c(=O)[nH]2)c(C)c1 | >=50% | 4.5 | >=50% | 4.77 | 15.3 | 12.5 | 9.55 | 5.47 | 13.3
Cc1ccc(C(=O)/C=C/c2nc3ccccc3c(=O)[nH]2)cc1 | >=50% | 9.44 | >=50% | 5.75 |  |  |  |  | 
O=C(/C=C/c1ccc(F)cc1)c1nc2ccccc2c(=O)[nH]1 | >=50% | > 20 | >=50% | 15.2 |  |  |  |  | 
O=C(/C=C/c1ccccc1)c1nc2ccccc2c(=O)[nH]1 | < 50% | > 20 | >=50% | > 20 |  |  |  |  | 
COc1cc(/C=C/C(=O)c2nc3ccccc3c(=O)[nH]2)cc(OC)c1 | >=50% | 16.8 | >=50% | 15.8 |  |  |  |  | 
COc1ccccc1C(=O)/C=C/c1nc2ccccc2c(=O)[nH]1 | >=50% | 4.3 | >=50% | 3.91 | 15.7 | 6.71 | 13.4 | 5.26 | 13.7

SMILES | Activity (HCT-116 [1]) | IC50 (MCF7 [2]) [µM] | Activity (MCF7 [3]) | IC50 (HCT-116 [4]) [µM] | IC50 (MDA-MB-231) [µM] | IC50 (HT-29) [µM] | IC50 (HeLa) [µM] | IC50 (MCF-10A) [µM] | IC50 (A549) [µM]
COc1cc(C(=O)/C=C/c2nc3ccccc3c(=O)[nH]2)cc(OC)c1OC | >=50% | 13.9 | >=50% | 12.8 |  |  |  |  | 
N#Cc1ccc(/C=C/C(=O)c2nc3ccccc3c(=O)[nH]2)cc1 | >=50% | > 20 | >=50% | 19.8 |  |  |  |  | 
COc1ccc(/C=C/C(=O)c2nc3ccccc3c(=O)[nH]2)c(OC)c1 | < 50% | > 20 | < 50% | > 20 |  |  |  |  | 
Cc1ccccc1C(=O)/C=C/c1nc2ccccc2c(=O)[nH]1 | >=50% | 4.2 | >=50% | 4.14 | 10.5 | 6.45 | 10.4 | 6.19 | 13.3
O=C(/C=C/c1ccc(Br)cc1)c1nc2ccccc2c(=O)[nH]1 | >=50% | > 20 | >=50% | > 20 |  |  |  |  | 
COc1cccc(C(=O)/C=C/c2nc3ccccc3c(=O)[nH]2)c1 | >=50% | 12.9 | >=50% | 12 |  |  |  |  | 
COc1cc(C(=O)/C=C/c2nc3ccccc3c(=O)[nH]2)ccc1O | >=50% | 6.05 | >=50% | 4.58 |  |  |  |  | 
COc1ccccc1/C=C/C(=O)c1nc2ccccc2c(=O)[nH]1 | < 50% | > 20 | >=50% | > 20 |  |  |  |  | 
O=C(/C=C/c1nc2ccccc2c(=O)[nH]1)c1ccccc1 | >=50% | 4.09 | >=50% | 5.47 |  |  |  |  | 
O=C(/C=C/c1ccc(Cl)cc1)c1nc2ccccc2c(=O)[nH]1 | >=50% | > 20 | >=50% | 15.6 |  |  |  |  | 
COc1ccc(/C=C/C(=O)c2nc3ccccc3c(=O)[nH]2)cc1 | < 50% | > 20 | < 50% | > 20 |  |  |  |  | 
COc1cccc(/C=C/C(=O)c2nc3ccccc3c(=O)[nH]2)c1 | >=50% | 15.5 | >=50% | 14.7 |  |  |  |  | 
COc1cc(OC)c(C(=O)/C=C/c2nc3ccccc3c(=O)[nH]2)c(OC)c1 | >=50% | 5.02 | >=50% | 5.57 |  |  |  |  | 
O=C(/C=C/c1cccnc1)c1nc2ccccc2c(=O)[nH]1 | >=50% | > 20 | >=50% | > 20 |  |  |  |  | 
O=C(/C=C/c1nc2ccccc2c(=O)[nH]1)c1ccc(C(F)(F)F)cc1 | < 50% | > 20 | < 50% | > 20 |  |  |  |  | 
O=C(/C=C/c1ccncc1)c1nc2ccccc2c(=O)[nH]1 | >=50% | > 20 | < 50% | > 20 |  |  |  |  | 
O=C(/C=C/c1cccs1)c1nc2ccccc2c(=O)[nH]1 | >=50% | > 20 | >=50% | > 20 |  |  |  |  | 
O=C(/C=C/c1ccccn1)c1nc2ccccc2c(=O)[nH]1 | >=50% | > 20 | >=50% | > 20 |  |  |  |  | 
COc1cc(/C=C/C(=O)c2nc3ccccc3c(=O)[nH]2)cc(OC)c1OC | >=50% | > 20 | < 50% | > 20 |  |  |  |  | 
